In general, inhibition refers to the relative decrease from the control value, in per cent. As a reminder, the residual activity is the share of the control activity or signal that is left under treatment. A low value points to little activity left.

Active and inactive are the calls of the source. The rule behind the calls is not given here.

Assay [1] concerns the target Mitogen-activated protein kinase 4 (Homo sapiens) (UniProt P31152). The assay is described as follows: Inhibition of ERK4 (unknown origin) at 1 uM by Ambit Kinomescan binding assay relative to control.
In assay [2] the target is 5'-AMP-activated protein kinase catalytic subunit alpha-2 (Homo sapiens) (UniProt P54646). Description: Inhibition of AMPKa2 Lys1 labeling site in human A-375 cells at 0.5 uM by KiNativ Profiling analysis relative to control. The format is cell-based. The method, boiled down: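 Live A375 melanoma cells were treated with compound at 5 or 0.5 μM, then lysed. The lysates were labeled with a lysine-reactive ATP or ADP-biotin probe. Kinase protection from probe labeling was measured by KiNativ.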
Sequence of 5'-AMP-activated protein kinase catalytic subunit alpha-2 (Homo sapiens) (P54646 whole entry, looked up): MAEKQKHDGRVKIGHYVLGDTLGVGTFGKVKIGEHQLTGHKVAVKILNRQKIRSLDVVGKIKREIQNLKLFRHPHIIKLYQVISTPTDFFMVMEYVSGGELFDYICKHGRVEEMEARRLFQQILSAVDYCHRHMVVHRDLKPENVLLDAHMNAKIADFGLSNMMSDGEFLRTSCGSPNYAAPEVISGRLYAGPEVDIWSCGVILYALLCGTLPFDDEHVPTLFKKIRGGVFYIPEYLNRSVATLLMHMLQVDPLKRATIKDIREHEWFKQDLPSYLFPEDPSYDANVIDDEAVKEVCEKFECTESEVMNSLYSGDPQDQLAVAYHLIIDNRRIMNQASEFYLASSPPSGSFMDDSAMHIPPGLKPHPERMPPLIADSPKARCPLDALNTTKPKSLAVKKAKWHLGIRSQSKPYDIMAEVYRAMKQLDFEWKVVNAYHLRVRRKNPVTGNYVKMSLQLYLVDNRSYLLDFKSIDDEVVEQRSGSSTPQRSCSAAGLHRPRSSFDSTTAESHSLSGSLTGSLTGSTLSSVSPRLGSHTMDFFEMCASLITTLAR

The target of assay [3] is Glycogen synthase kinase-3 beta (Homo sapiens) (UniProt P49841). The assay is described as follows: Inhibition of GSK3B Lys2 labeling site in human A-375 cells at 0.05 uM by KiNativ Profiling analysis relative to control. The class given is cell-based.
Assay [4] deals with Tyrosine-protein kinase Fer (Homo sapiens, UniProt P16591). The assay is described as follows: Inhibition of FER (unknown origin) at 1 uM by Ambit Kinomescan binding assay relative to control; values are per cent of control.
Sequence of Tyrosine-protein kinase Fer (P16591 whole entry, looked up): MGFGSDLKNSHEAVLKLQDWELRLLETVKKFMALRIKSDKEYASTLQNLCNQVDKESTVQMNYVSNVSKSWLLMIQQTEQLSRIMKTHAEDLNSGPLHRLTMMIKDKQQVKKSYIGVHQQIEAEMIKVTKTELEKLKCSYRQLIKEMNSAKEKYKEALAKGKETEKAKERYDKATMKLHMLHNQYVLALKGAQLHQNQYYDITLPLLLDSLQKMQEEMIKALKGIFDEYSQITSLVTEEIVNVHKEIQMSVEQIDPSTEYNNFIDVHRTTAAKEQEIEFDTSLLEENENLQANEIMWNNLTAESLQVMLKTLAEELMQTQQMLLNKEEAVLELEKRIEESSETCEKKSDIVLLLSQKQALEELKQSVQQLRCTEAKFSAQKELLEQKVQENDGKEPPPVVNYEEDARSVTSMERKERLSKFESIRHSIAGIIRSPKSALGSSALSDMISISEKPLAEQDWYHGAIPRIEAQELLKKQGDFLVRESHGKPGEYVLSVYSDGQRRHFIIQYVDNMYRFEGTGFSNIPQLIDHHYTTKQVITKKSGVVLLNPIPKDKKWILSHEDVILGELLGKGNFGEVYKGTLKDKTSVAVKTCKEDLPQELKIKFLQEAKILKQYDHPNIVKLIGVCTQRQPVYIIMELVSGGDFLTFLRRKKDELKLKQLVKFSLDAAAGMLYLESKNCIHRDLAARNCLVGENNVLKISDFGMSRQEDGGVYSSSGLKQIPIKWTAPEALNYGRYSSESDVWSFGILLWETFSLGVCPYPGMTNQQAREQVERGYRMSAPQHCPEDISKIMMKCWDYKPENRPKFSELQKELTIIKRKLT
Assay [5] concerns the target Epidermal growth factor receptor (Homo sapiens) (UniProt P00533). The assay is described as follows: Inhibition of EGFR (unknown origin) at 10 uM by Ambit Kinomescan binding assay relative to control.
Assay [6] has as its target Cyclin-dependent kinase 14 (Homo sapiens) (UniProt O94921). The assay is described as follows: Inhibition of PFTK1 (unknown origin) at 10 uM by Ambit Kinomescan binding assay relative to control.
The target in assay [7] is Serine/threonine-protein kinase 33 (Homo sapiens) (UniProt Q9BYT3). The assay is described as follows: Inhibition of STK33 (unknown origin) at 10 uM by Ambit Kinomescan binding assay.
Sequence of Serine/threonine-protein kinase 33 (Homo sapiens) (Q9BYT3 whole entry, looked up): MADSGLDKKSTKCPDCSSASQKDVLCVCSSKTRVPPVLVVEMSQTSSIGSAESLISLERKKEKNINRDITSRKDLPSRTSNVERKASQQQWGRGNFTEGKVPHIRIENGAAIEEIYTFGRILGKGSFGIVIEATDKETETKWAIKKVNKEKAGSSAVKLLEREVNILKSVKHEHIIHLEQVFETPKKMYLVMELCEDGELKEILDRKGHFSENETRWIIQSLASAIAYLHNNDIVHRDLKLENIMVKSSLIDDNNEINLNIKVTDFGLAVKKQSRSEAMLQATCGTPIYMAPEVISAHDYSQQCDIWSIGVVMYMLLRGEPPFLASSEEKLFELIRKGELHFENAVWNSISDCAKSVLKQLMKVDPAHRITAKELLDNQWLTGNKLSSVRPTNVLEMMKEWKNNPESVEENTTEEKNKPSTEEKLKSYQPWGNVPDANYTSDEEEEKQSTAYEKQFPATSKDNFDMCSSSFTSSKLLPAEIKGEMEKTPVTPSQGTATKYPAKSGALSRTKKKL
For assay [8], the target named is T1, Mitogen-activated protein kinase kinase kinase kinase 2 (Homo sapiens) (UniProt Q12851).
T1 sequence (whole entry): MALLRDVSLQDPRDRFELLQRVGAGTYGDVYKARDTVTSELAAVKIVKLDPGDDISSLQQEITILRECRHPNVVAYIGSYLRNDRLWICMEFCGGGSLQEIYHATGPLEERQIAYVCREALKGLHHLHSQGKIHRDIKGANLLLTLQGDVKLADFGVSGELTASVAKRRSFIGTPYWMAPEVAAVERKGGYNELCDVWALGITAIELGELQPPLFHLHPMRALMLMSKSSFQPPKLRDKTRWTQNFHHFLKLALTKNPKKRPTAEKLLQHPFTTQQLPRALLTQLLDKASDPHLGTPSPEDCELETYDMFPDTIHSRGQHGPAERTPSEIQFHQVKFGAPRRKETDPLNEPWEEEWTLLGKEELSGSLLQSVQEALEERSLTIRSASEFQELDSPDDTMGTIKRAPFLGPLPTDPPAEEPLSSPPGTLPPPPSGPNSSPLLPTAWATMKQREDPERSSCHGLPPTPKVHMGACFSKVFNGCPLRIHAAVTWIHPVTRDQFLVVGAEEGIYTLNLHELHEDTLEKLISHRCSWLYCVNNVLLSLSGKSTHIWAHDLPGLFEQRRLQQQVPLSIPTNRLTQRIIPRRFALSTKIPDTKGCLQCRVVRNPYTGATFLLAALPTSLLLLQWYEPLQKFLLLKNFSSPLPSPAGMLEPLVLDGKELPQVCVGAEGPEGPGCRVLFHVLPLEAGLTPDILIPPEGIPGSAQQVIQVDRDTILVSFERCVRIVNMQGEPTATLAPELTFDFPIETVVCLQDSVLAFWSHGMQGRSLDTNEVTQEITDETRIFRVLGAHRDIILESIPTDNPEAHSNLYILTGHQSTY
The assay is described as follows: Inhibition of MAP4K2 (GCK) Lys2 labeling site in human A-375 cells at 0.05 uM by KiNativ Profiling analysis relative to control. The format is cell-based.

Assay [9] concerns the target T2, Serine/threonine-protein kinase Nek9 (Homo sapiens) (UniProt Q8TD19).
T2 sequence (whole entry): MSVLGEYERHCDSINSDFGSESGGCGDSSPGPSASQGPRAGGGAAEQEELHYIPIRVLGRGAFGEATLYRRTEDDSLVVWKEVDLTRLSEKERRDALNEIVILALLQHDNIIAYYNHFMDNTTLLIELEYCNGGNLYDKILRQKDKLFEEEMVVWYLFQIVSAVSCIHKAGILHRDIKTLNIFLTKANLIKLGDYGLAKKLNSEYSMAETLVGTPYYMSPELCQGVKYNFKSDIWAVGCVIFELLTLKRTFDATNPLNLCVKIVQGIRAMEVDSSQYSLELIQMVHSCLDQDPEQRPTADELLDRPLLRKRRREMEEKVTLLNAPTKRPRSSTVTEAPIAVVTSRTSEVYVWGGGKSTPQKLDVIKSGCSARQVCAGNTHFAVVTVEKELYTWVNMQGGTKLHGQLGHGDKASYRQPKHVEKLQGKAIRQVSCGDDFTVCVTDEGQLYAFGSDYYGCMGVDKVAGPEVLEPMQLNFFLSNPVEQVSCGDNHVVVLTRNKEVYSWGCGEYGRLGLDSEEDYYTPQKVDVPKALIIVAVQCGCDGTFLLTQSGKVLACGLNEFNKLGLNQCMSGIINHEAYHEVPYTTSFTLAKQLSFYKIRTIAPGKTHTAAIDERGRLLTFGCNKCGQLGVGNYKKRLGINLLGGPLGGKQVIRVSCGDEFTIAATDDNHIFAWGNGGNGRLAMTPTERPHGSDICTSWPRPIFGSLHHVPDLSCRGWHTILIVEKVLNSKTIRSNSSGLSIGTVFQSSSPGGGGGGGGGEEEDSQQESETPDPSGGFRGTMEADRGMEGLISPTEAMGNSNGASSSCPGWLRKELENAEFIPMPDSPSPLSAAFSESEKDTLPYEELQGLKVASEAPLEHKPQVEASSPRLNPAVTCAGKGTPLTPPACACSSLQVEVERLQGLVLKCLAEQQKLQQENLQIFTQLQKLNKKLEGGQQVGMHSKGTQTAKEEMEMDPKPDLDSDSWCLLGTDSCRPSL
Description: Inhibition of NEK9 K1 labeling site harbouring TEDDSLVVWKEVDLTR in human Huh-7 cells at 10 uM by KiNativ Profiling analysis relative to control. The class given is cell-based.

Assay [10] concerns the target Mitogen-activated protein kinase kinase kinase kinase 4 (Homo sapiens, UniProt O95819). The assay is described as follows: Inhibition of ZC1/HGK K2 labeling site in human Huh-7 cells at 1 uM by KiNativ Profiling analysis relative to control. The format is cell-based.
In assay [11] the target is MAP/microtubule affinity-regulating kinase 3 (Homo sapiens) (UniProt P27448). The assay is described as follows: Inhibition of MARK3 K1 labeling site in human Huh-7 cells at 1 uM by KiNativ Profiling analysis relative to control. The format is cell-based.
Sequence of MAP/microtubule affinity-regulating kinase 3 (Homo sapiens) (P27448 whole entry, looked up): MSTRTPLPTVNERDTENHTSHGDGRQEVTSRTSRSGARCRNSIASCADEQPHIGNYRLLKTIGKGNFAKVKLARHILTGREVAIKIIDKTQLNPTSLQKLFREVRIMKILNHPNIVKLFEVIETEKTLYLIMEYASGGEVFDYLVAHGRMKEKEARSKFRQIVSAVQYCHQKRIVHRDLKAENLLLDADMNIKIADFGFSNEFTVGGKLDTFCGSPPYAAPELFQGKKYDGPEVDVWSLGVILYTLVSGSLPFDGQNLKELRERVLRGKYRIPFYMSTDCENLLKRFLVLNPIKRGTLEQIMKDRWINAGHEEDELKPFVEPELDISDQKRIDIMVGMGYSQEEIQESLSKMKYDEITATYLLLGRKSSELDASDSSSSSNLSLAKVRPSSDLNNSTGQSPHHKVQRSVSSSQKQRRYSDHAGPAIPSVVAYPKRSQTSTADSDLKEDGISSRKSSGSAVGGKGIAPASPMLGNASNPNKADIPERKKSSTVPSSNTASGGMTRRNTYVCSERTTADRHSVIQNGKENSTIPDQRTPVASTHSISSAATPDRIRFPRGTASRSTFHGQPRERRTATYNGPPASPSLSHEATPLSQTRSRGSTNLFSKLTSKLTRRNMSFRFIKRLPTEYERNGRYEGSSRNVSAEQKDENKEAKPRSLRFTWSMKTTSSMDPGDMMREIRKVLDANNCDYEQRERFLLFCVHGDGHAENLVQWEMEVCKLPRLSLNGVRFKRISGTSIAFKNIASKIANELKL
The target of assay [12] is Calcium/calmodulin-dependent protein kinase type II subunit delta (Homo sapiens) (UniProt Q13557). The assay is described as follows: Inhibition of CaMK2d Lys2 labeling site in human Huh-7 cell lysate at 1 uM by KiNativ Profiling analysis relative to control. The format is subcellular.
Sequence of Calcium/calmodulin-dependent protein kinase type II subunit delta (Homo sapiens) (Q13557 whole entry): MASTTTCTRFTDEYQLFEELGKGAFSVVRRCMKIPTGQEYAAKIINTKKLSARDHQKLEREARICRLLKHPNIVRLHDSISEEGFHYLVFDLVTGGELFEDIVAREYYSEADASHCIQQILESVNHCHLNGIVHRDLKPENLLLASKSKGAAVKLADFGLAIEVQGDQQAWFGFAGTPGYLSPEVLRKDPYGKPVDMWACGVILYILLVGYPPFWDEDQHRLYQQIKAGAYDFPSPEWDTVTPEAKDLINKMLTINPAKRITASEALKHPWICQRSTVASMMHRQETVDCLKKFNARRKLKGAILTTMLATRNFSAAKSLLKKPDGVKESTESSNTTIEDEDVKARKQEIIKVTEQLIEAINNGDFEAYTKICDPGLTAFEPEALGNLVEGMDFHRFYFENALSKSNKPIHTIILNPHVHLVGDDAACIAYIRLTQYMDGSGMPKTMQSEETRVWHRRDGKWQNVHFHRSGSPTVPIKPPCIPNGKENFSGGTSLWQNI
In assay [13] the target is Serine/threonine-protein kinase 10 (Homo sapiens) (UniProt O94804). Description: Inhibition of LOK Lys2 labeling site harbouring DLKAGNVLMTLEGDIR in human Huh-7 cell lysate at 1 uM by KiNativ Profiling analysis relative to control. The format is subcellular.

Sequence of Mitogen-activated protein kinase 4 (Homo sapiens) (P31152 whole entry): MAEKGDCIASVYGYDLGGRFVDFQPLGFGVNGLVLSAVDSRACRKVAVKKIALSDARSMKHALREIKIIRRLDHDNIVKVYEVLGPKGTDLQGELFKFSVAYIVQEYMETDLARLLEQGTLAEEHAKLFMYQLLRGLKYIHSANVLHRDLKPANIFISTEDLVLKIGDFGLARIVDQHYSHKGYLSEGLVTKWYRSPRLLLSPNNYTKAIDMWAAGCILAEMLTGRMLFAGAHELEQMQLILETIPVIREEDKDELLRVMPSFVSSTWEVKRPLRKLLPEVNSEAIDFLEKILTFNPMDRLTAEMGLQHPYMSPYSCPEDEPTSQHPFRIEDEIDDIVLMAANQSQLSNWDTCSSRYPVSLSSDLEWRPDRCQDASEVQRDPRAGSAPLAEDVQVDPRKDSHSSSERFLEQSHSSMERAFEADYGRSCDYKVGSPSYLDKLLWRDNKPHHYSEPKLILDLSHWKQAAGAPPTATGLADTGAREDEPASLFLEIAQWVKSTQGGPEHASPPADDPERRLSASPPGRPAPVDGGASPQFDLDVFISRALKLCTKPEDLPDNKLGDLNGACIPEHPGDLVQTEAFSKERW
Sequence of Epidermal growth factor receptor (Homo sapiens) (P00533 whole entry): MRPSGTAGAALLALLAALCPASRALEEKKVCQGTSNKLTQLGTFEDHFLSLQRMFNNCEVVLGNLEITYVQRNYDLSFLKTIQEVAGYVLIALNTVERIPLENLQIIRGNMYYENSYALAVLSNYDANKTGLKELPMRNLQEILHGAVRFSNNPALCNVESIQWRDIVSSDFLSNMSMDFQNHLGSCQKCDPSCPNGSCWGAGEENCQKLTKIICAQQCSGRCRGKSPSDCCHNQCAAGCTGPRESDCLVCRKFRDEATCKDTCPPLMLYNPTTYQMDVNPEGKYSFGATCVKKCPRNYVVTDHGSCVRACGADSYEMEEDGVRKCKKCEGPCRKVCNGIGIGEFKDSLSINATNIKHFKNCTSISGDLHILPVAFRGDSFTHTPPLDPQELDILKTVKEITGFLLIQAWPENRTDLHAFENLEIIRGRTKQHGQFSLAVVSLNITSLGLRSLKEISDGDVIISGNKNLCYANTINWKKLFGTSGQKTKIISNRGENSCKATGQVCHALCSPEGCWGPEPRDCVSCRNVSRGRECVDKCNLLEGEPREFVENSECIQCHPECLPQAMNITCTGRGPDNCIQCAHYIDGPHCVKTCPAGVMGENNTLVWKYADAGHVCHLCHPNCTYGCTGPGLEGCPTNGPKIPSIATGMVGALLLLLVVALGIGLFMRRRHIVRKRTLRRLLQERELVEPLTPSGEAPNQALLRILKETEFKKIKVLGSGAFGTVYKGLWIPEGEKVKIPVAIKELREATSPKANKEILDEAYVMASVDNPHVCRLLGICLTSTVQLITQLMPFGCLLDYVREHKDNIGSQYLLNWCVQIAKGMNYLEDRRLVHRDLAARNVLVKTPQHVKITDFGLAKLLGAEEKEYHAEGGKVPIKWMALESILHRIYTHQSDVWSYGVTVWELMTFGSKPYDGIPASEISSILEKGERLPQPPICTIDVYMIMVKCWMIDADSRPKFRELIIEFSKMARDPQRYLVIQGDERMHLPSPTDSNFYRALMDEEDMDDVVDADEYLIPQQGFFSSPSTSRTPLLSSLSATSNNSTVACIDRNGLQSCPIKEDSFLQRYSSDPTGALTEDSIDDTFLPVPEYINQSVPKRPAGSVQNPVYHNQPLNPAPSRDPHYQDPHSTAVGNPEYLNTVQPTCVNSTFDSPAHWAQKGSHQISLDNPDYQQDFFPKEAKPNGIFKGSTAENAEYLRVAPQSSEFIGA

In the case of `CCN1CCN(Cc2ccc(NC(=O)c3ccc(C)c(/C=C/c4cnc5[nH]ccc5c4OC)c3)cc2C(F)(F)F)CC1`, the inhibition in assay [1] came to 77%; in [2], 20.3%; in assay [3] it was 29.8%. Further, the residual activity in [4] is 21%.
Regarding `CCN1CCN(Cc2ccc(NC(=O)c3ccc(C)c(Oc4ccnc5[nH]ccc45)c3)cc2C(F)(F)F)CC1`, the inhibition in assay [5] is 5.6%; in assay [6], 0.4%; in assay [8] it was 95.1%; in assay [9], 18.6%; in assay [10], 23%; in assay [11], 5%. The inhibition entry in assay [7] was “inactive”.
On to `CNc1cc(Oc2cc(C(=O)Nc3cc(N4CCN(C)CC4)cc(C(F)(F)F)c3)ccc2C)ncn1`, for which the inhibition in [12] is 0.7%; in [13] it was -8.9%.

Source of the values: ChEMBL document CHEMBL5696442, “Discovery of type II inhibitors of TGFβ-activated kinase 1 (TAK1) and mitogen-activated protein kinase kinase kinase kinase 2 (MAP4K2)” (J Med Chem, 2015).
